# Results reported in paper PMC6528641 (ChemistryOpen, 2019).
# Tests used:
# AChE = AChE (Electrophorus electricus, UniProt O42275); assay: AChE inhibitory assay; type: biochemical, Electroporus electricus
# BuChE = BuChE (Bos taurus, UniProt P32749); assay: BuChE inhibitory assay; type: biochemical, bovine
# [1] = Neurotoxicity assay, cell viability by Neutral Red method; type: cell-based, human; settings: human, SH-SY5Y neuroblastoma cells
# How it was run: (§1)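 SH-SY5Y cells (passages 18–23) in DMEM with 5% FBS were seeded at 2×10^4 cells/well and grown 24 h at 37 °C, 5% CO2. Test compound came from a 1×10−2 M DMSO stock, freshly diluted in medium, and was applied for 24 h. Controls were medium alone and 120 mM K+ (death). Cells were PBS-washed, given neutral red for 3 h at 37 °C, extracted 20 min with acidified ethanol, and read at A540.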
# [2] = test system: human neuroblastoma SH‐SY5Y cells; assay: as above; type: cell-based; settings: SH‐SY5Y cells
# How it was run: as §1
# AChE, sequence (O42275 24-633): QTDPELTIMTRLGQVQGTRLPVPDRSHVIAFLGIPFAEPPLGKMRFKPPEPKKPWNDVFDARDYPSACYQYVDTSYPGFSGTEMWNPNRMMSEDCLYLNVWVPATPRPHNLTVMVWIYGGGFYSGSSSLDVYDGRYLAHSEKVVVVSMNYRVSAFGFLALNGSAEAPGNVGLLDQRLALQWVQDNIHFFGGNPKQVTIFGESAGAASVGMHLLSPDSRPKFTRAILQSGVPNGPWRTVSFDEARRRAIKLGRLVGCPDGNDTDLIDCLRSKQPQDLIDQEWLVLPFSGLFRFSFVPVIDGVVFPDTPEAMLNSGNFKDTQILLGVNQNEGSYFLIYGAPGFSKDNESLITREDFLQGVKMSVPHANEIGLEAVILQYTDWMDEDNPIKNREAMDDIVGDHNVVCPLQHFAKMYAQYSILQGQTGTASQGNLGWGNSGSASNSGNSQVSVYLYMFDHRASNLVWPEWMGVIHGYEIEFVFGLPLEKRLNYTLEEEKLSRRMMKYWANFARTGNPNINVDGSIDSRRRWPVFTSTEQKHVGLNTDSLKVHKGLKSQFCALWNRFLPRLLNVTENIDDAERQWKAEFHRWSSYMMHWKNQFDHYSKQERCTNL
# BuChE, sequence (P32749 29-602): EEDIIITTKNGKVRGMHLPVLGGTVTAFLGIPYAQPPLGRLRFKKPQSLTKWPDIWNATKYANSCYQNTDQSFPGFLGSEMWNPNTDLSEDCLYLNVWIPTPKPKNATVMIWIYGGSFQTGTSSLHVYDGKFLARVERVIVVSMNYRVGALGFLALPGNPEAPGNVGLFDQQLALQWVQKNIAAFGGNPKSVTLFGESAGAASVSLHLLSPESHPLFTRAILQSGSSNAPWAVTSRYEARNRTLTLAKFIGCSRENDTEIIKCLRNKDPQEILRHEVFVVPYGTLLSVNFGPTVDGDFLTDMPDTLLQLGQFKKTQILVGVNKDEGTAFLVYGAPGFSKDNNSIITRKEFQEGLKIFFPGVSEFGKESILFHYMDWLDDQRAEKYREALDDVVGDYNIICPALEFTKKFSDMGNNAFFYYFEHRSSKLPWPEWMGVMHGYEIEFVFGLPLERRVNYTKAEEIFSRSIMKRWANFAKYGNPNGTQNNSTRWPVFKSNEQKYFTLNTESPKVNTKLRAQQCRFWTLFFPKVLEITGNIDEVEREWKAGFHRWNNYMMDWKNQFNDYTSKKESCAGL
Compound,IC50 (AChE),IC50 (BuChE),IC50 at 24 h [1],"viability at 24 h, 10 µM [1]","viability at 24 h, 1 mM [1]",Cytotoxicity (in words) [2]
"O=CNC1CC(c2ccccc2)Nc2c1ccc1cccnc21 (stereo not drawn) [4 a, N‐(2‐phenyl‐1,2,3,4‐tetrahydro‐1,10‐phenanthroline‐4‐yl) formamide]",> 500 µM,–,–,–,–,–
"O=CNC1CC(c2ccccn2)Nc2c1ccc1cccnc21 (stereo not drawn) [4 b, N‐(2‐(pyridin‐2‐yl)‐1,2,3,4‐tetrahydro‐1,10‐phenanthroline‐4‐yl) formamide]",143.66 ± 0.02 µM,152.99 ± 0.01 µM,–,–,–,–
"O=CNC1CC(c2cccnc2)Nc2c1ccc1cccnc21 (stereo not drawn) [4 c, N‐(2‐(pyridin‐3‐yl)‐1,2,3,4‐tetrahydro‐1,10‐phenanthroline‐4‐yl) formamide]",140.2 ± 0.02 µM,–,–,–,–,–
"O=CNC1CC(c2ccncc2)Nc2c1ccc1cccnc21 (stereo not drawn) [4 d, N‐(2‐(pyridin‐4‐yl)1,2,3,4‐tetrahydro‐1,10‐phenanthroline‐4‐yl) formamide]",63.63 ± 0.01 µM,138.63 ± 0.01 µM,5.5 mM,132 ± 25.6%,102 ± 18.9%,non‐cytoxicity
"COc1ccc(C2CC(NC=O)c3ccc4cccnc4c3N2)cc1 (stereo not drawn) [4 e, N‐(2‐(4‐methoxyphenyl)‐1,2,3,4‐tetrahydro‐1,10‐phenanthroline‐4‐yl) formamide]",362.11 ± 0.03 µM,–,3.7 mM,119 ± 6.4%,78.5 ± 12.5%,–
"O=CNC1CC(c2ccc([N+](=O)[O-])cc2)Nc2c1ccc1cccnc21 (stereo not drawn) [4 g, N‐(2‐(4‐nitrophenyl)‐1,2,3,4‐tetrahydro‐1,10‐phenanthroline‐4‐yl) formamide]",96.52 ± 0.01 µM,–,0.3 mM,116 ± 5%,21.9 ± 3.9%,non‐cytoxicity
"Nc1cccc2cccnc12 [8‐amino‐quinoline, reference compound]",171.56 ± 0.01 µM,195.08 ± 0.02 µM,–,–,–,–
